CHRM4 PAM = potentiates acetylcholine response at human M4 receptor; P08173; CHO-K1 hM4/Gqi5, Fluo-8 calcium fluorescence, ACh EC20; 0% = ACh EC20, 100% = maximal ACh; activation, % at 3 µM; hit rate 0.4% among 360,000;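 active = activation above its plate's cutoff, the mean activation of sample wells plus 3 SD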
M4 antag = antagonists of human muscarinic M4 receptor (CHRM4); AID 624125; hit rate 0.73% among 360,000; CHO-hM4 cells, ACh EC80, Fluo-8 calcium fluorescence; inhibition, % at 3 µM;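 active = inhibition above its plate's cutoff, the mean inhibition of sample wells plus 3 SD, cut at about 27% in these data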;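 also: 0% = acetylcholine EC80 with DMSO and 100% = DMSO without agonist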
M5 antag = CHRM5 antagonism in calcium assay. CHO-hM5 cells, Fluo-8 calcium fluorescence, ACh EC80. P08912. inhibition, % at 3 µM. hit rate 0.59% among 360,000;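 active = inhibition above a per-plate cutoff, the mean of that plate's test compounds plus 3 SD, cut at about 27% in these data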;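 also: 0% = acetylcholine EC80 with DMSO and 100% = DMSO without agonist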
Target sequence (P08912 whole entry, looked up): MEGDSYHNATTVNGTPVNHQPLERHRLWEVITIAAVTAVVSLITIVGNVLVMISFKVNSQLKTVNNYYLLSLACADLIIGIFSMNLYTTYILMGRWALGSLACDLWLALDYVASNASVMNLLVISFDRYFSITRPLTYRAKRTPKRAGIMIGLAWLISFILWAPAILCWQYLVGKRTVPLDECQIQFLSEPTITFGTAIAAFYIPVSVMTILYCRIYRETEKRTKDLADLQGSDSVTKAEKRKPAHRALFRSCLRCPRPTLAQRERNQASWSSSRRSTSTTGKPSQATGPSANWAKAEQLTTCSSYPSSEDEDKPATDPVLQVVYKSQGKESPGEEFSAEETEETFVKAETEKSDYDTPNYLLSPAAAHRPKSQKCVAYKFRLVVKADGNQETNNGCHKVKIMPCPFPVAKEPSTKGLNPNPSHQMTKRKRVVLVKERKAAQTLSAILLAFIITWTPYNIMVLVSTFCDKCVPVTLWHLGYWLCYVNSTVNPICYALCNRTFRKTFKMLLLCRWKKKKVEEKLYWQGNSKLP
CHRM5 PAM = potentiates acetylcholine response at human M5 receptor. P08912. AID 624038. activation, % at 3 µM. CHO-K1 hM5, Fluo-8 calcium, ACh EC20 PAM; 0% = ACh EC20, 100% = ACh EC100. hit rate 0.3% among 360,000;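 active = activation above the run cutoff, the mean activation of all test compounds plus 3 SD, cut at about 18% in these data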
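Assay system – human M5 receptor in CHO-K1 cells · Read-out – % activation, ACh-normalized · Technique – Fluo-8 calcium fluorescence · Dosing – single-point, 3 µM nominal · Incubation – Fluo-8 loading 80 min at 37 °C plus 30 min room temperature · Repeats – singlicate, one well per test compound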
CHRM5 agonist = CHRM5 agonism in calcium assay. P08912. CHO-K1 hM5 cells, Fluo-8 calcium fluorescence; 0% DMSO wells, 100% maximal acetylcholine response. activation, % at 3 µM. hit rate 0.19% among 360,000;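 active = activation above the run's mean over test compounds plus 3 SD, cut at about 23% in these data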;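 also: signal is peak over basal fluorescence ratio across the kinetic read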
M4 ag = CHRM4 agonism in calcium assay; P08173; CHO-K1 hM4/Gqi5, Fluo-8 calcium fluorescence; vehicle 0%, full acetylcholine response 100%; activation, % at 3 µM; hit rate 0.14% among 360,000;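 active = activation above the run mean over all test wells plus 3 SD, cut at about 32% in these data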;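 also: peak over basal fluorescence ratio per well then scaled between controls; 0% = DMSO wells and 100% = acetylcholine at EC100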
An asterisk follows results filed as active. An excerpt weighted towards active compounds, which were near 1.9% of everything screened.

SMILES	CHRM4 PAM	M4 antag	M5 antag	CHRM5 PAM	CHRM5 agonist	M4 ag
COc1cc(C(=O)OC2C[C@H]3CC[C@@H](C2)N3C)ccc1O (stereo partly specified)	-3.8	3.5	1.2	-0.4	-7.5	-0.4
N[C@@H](CCl)C(=O)O	-15.8	50.8*	7.1	-8.3	2.1	0.5
CC1OC(C[N+](C)(C)C)CC1O (stereo unspecified)	-18.7	30.4*	94.7*	-13.2	101.6*	70.7*
O=C1NC(=O)C(=Cc2ccc(N3CCN(C(=O)c4ccccc4)CC3)c([N+](=O)[O-])c2)C(=O)N1	53.8*	48.2*	2.5	-1.6	5.3	41.0*
CCOC(=O)[C@]12Cc3cc(OC)ccc3[C@H]1N(C1CCCCC1)C(=O)c1cc(OC)ccc12	-0.1	0.0	6.9	3.0	7.7	-1.7
Clc1ccc(C(OCCN2CCCCC2)c2ccccc2)cc1 (stereo unspecified)	-18.6	38.4*	57.0*	-18.4	-0.7	5.0
CC1C(c2cccs2)=[N+]([O-])C(C)(C(=O)c2ccc(Cl)cc2)N1O (stereo unspecified)	8.4	-7.8	-8.1	5.0	-10.1	-0.2
CCOC(=O)[C@]12Cc3cc(C)ccc3[C@H]1N(C1CCCCC1)C(=O)c1cc(OC)ccc12	-2.3	64.6*	17.6	8.3	50.1*	0.6
CC1OC(OC2CC(O)C3(CO)C4C(O)CC5(C)C(C6=CC(=O)OC6)CCC5(O)C4CCC3(O)C2)C(O)C(O)C1O (stereo unspecified)	8.6	-6.9	-1.6	1.1	2.8	0.3
C[C@H]1OC[C@@H](C[N+](C)(C)C)O1	-19.4	72.7*	95.8*	-12.0	107.3*	98.4*
CC(=O)N1CCC(N2CCCC(C(=O)c3cccc(Cl)c3)C2)CC1 (stereo unspecified)	-21.5	26.6*	17.6	-16.2	-10.5	0.6
CC(=O)OCC[N+](C)(C)C	-20.7	79.0*	97.7*	-13.4	99.8*	95.8*
O=C(c1cccs1)c1cn(Cc2ccccc2Cl)c2ccccc12	22.2	-1.2	-6.9	21.2*	-1.9	-1.1
COC(=O)C1=C(c2ccc(F)cc2F)C[C@@H]2CC[C@H]1N2C(=O)N1CCC(O)CC1	12.0	-10.6	8.3	10.5	1.6	0.8
CC(C)Oc1ccc(C2(C#N)CC[N+](C)(C)CC2)cc1	-6.8	-1.6	-0.4	-2.1	-4.4	0.2
CC(=O)c1ccc(OCC(=O)N2CCCC(N(C)Cc3ccccc3)C2)cc1 (stereo unspecified)	-10.3	9.1	7.0	-0.8	-0.9	0.3
CCC(=O)C(CCN1CCOCC1)(c1ccccc1)c1ccccc1	-14.8	7.5	14.9	-3.8	-20.3	-0.1
C[Se]C[C@@H](N)C(=O)O	-6.2	9.7	2.8	-2.5	0.1	1.3
CC(C)C(=O)c1cn(Cc2ccccc2C#N)c2ccccc12	-0.4	-1.0	1.7	4.0	-4.2	-0.5
Cc1nn(Cc2ccccc2Cl)c(Cl)c1C(=O)O	6.0	-13.5	10.4	-11.6	-4.9	0.2
CCCC(C)CC1(CCO)C(=O)NC(=S)NC1=O (stereo unspecified)	5.8	-0.7	4.8	-4.5	3.6	3.5
O=C(OC1CC2CCC(N2)C1C(=O)O)c1ccccc1 (stereo unspecified)	-1.8	-4.6	-0.4	-0.6	3.1	0.7
CCCC[N+]12CCC(CC1)C(=C(c1ccccc1)c1ccccc1)C2	-15.6	56.9*	72.0*	-19.4	-8.8	0.6
Cc1nc2ccc(Cl)cc2c(=O)n1-c1cccc(Cl)c1	0.4	-11.4	-5.2	4.1	-0.8	1.6
CCn1c(NN=O)nc2ccccc21	-0.3	-0.2	-17.6	-2.3	1.8	1.2
SMILES	CHRM4 PAM	M4 antag	M5 antag	CHRM5 PAM	CHRM5 agonist	M4 ag
C[N+](C)(C)CCOC(=O)CBr	0.4	-8.5	-1.0	-15.1	36.6*	0.8
O=[N+]([O-])c1cc(-n2cnnn2)c(O)c([N+](=O)[O-])c1	30.1*	3.0	4.2	9.9	0.6	1.4
CC(C)(C)c1ccc(C(=O)C2CCCN(C3CCC3)C2)cc1 (stereo unspecified)	-24.3	32.0*	5.5	-1.1	-15.2	2.3
O=C(Nc1ccc(Cl)cc1)Nc1nccs1	0.0	-0.3	7.9	-8.5	2.3	10.8
C=CCCC1(C2=CCCCC2)C(=O)NC(=O)NC1=O	0.3	-4.3	13.4	-4.7	1.4	-0.1
OCC[N+]12CCC(CC1)C(C(O)(c1ccccc1)c1ccccc1)C2 (stereo unspecified)	-33.4	-2.8	5.5	-9.4	-18.4	-0.3
CCC[N+]12CCC(CC1)C(=C(c1ccccc1)c1ccccc1)C2	-15.7	57.0*	93.7*	-19.8	-9.7	0.7
Cc1ncc(CN2CCCC(C(=O)c3ccc(C(C)(C)C)cc3)C2)s1 (stereo unspecified)	-21.9	22.8	29.0*	-19.1	-5.0	9.8
O=c1c2ccccc2nc(CNCc2ccco2)n1-c1ccc(F)cc1	-1.6	-5.5	-3.8	5.8	1.2	0.6
C[C@@H]1O[C@@H](O[C@H]2C[C@@H](O)[C@]3(CO)[C@H]4[C@H](O)C[C@]5(C)[C@@H](C6COC(=O)C6)CC[C@]5(O)[C@@H]4CC[C@]3(O)C2)[C@H](O)[C@H](O)[C@H]1O (stereo partly specified)	-15.0	34.1*	-5.1	-6.8	0.3	0.9
COc1cc(/C=C(/C)[N+](=O)[O-])ccc1OCc1ccccc1Cl	-10.7	29.2*	27.1*	1.8	-1.5	0.8
O=c1[nH]c(=O)n(Cc2ccco2)c(O)c1C=NC1CCN(Cc2ccccc2)CC1	-7.1	7.1	6.5	-2.4	-12.6	0.2
Cc1ccc(S(=O)(=O)N(C)C)cc1NC(=O)C(C)[N+]12CCN(CC1)CC2 (stereo unspecified)	-7.4	3.3	5.4	0.9	-3.7	0.2
CC(=O)c1cn(Cc2ccccc2C#N)c2ccccc12	-22.4	28.8*	37.1*	-31.4	8.1	22.3
Cc1nn(Cc2ccc(Cl)cc2Cl)c(Cl)c1C(=O)O	21.1*	-12.2	-13.9	10.8	4.1	2.2
CCN1C[C@]2(CO)CC[C@H](OC)[C@@]34C5C[C@H]6[C@H](OC)C5[C@](O)(C[C@H]6OC)[C@@](O)(C(OC)C23)[C@@H]14 (stereo partly specified)	-3.1	5.2	3.9	0.4	0.1	1.4
Cc1ccc(S(=O)(=O)N[C@@H](CCCCN)C(=O)CCl)cc1	-2.4	-7.0	-8.1	-16.3	39.3*	1.1

Source: PubChem BioAssay
